Data published in paper PMC9425296 (Journal of the American Chemical Society, 2022).
*1 amine or outer side, *2 acyl side, *3 side chain or, on linkers, in order; H or OH if unused. Where a SMILES comes first, the peptide text is derived from it. Bridges are numbered along the chain shown (N, C = ends). [ ]: non-standard residue; d: D form. X1 = O=C([C@@H]1C[C@H](SCc2cccc(C[*:3])c2)CN1[*:1])[*:2]

Columns and labels:
[1] = test system: OVCAR8 cells (p62, LC3B, GABARAP); assay: Western blot of autophagy markers in OVCAR8 cells; assay type: cell-based; settings: OVCAR8, 25 μM peptide plus 10 μM cisplatin, 48 h
[2] = test system: five human paralogs in the GABARAP/LC3 family (GABARAP, GABARAP-L1, GABARAP-L2, LC3A, LC3B); assay: FP binding across human LC3/GABARAP paralogs; settings: fluorescein-tagged peptide
In short: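 Fluorescence polarization with N-terminally fluorescein-labelled peptides titrated against each recombinant protein (GABARAP, GABARAP-L1, GABARAP-L2, LC3A, LC3B). Kd values come from the FP binding data. Results are the average and standard error of the mean of three or more independent trials.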

Structure (SMILES): CC(C)C[C@H](NC(=O)[C@@H]1CSCc2cccc(c2)CS[C@H]2C[C@@H](C(=O)N[C@@H](Cc3ccc(O)cc3)C(=O)N[C@@H]([C@@H](C)O)C(=O)N[C@@H](Cc3c[nH]c4ccccc34)C(=O)N[C@@H](CCC(=O)O)C(=O)N1)N(C(=O)[C@H](C)NC(=O)[C@@H](N)CC(=O)O)C2)C(=O)N[C@@H](C)C(=O)N[C@@H](Cc1c[nH]c2ccccc12)C(=O)N1CCC[C@H]1C(N)=O [MP3-meta] (H-DA[X1]YTWECLAWP-NH2; thioether 3-8; N-terminus and C-terminus assumed)
- LC3B-I level compared to cells treated with cisplatin alone [1]: increased LC3B-I
- binding to GABARAP and GABARAPL1 (in words) [2]: low-to-mid nanomolar range
- binding to GABARAP-L2, LC3A and LC3B (in words) [2]: mostly in the micromolar range
